Measurements taken from ChEMBL document CHEMBL3588770, “Novel spirohydantoin derivative as a potent multireceptor-active antipsychotic and antidepressant agent” (Bioorg Med Chem, 2015).

Experiments:
[1] = target: D(2) dopamine receptor (Rattus norvegicus, UniProt P61169); assay: Displacement of [3H]spiperone from D2 receptor in rat striatum by liquid scintillation counting analysis
Procedure, shortened: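 Rat striatal membranes with [3H]-spiperone. Compounds were tested in triplicate at 7–8 concentrations (10⁻¹¹–10⁻⁴). Ki values were calculated.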

[2] = target: T1, Alpha-2C adrenergic receptor (Homo sapiens) (UniProt P18825); assay: Displacement of [3H]RX821002 from human alpha2C adrenergic receptor expressed in CHO cells at 1 uM by scintillation counting analysis; assay type: cell-based
T1 sequence (whole entry): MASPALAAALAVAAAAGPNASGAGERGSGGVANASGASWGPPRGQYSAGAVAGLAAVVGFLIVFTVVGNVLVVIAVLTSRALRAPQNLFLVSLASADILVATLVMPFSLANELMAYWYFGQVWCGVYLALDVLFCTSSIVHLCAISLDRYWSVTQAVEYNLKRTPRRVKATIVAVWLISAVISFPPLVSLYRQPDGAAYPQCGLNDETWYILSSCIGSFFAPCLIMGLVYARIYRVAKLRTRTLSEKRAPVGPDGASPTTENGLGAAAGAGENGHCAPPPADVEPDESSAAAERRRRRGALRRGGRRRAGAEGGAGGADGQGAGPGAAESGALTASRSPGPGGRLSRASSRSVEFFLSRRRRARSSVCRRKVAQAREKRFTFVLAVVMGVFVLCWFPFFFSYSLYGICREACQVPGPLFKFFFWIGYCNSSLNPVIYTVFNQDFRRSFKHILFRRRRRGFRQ
Procedure, shortened: (§1)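 Extended binding screen run by a contract lab. Receptors were cloned human: 5-HT1A, 5-HT2A, 5-HT2C and H1 in HEK-293 cells; D1, α1, α2C and M3 in CHO cells; 5-HT6/7 and D2/3/4 in CHO cells. Radioligand displacement was done at a single 1.0E-06 concentration in duplicate. Results are mean % inhibition of control specific binding.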

[3] = target: T2, 5-hydroxytryptamine receptor 2C (Homo sapiens) (UniProt P28335); assay: Displacement of [3H]-mesulergine from human cloned 5HT2C receptor expressed in HEK293 cells at 1 uM by scintillation counting analysis; assay type: cell-based; procedure, shortened: as §1
T2 sequence (whole entry): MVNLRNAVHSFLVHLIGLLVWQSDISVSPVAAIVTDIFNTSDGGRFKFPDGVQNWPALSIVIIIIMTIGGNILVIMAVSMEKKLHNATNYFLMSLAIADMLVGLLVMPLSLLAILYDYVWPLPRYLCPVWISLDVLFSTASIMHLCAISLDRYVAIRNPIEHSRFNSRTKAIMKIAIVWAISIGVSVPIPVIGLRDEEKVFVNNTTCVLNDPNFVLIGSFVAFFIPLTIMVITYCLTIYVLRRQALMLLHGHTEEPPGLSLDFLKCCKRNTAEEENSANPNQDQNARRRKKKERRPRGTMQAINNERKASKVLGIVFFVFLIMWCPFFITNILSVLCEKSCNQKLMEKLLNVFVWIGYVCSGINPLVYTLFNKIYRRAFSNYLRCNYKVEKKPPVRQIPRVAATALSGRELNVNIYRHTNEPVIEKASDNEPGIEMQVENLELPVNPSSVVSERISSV

[4] = target: T3, D(4) dopamine receptor (Homo sapiens) (UniProt P21917); assay: Antagonist activity at human recombinant D4 receptor expressed in CHO cells assessed as inhibition of dopamine-induced intracellular cAMP release at 1 uM by HTRF method; assay type: functional, cell-based
T3 sequence (whole entry): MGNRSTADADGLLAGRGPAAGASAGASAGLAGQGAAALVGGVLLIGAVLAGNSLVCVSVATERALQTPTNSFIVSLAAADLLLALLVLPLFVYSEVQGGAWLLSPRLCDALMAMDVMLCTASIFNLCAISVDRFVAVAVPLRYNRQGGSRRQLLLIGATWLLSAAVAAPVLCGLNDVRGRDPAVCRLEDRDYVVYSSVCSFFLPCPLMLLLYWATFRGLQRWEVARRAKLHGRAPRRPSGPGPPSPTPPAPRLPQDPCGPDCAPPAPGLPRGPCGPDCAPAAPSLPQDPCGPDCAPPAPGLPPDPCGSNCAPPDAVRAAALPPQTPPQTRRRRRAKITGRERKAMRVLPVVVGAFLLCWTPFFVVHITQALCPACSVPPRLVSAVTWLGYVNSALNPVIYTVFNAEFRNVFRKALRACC
Procedure, shortened: (§2)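 Functional assays run by a contract lab on CHO or HEK-293 cells stably expressing the human receptor. Read-out was intracellular cAMP, IP1 or Ca2+ release. A single test concentration of 1.0E-06 was used, in duplicate. Data are mean % of the control response.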

[5] = target: 5-hydroxytryptamine receptor 7 (Homo sapiens) (UniProt P34969); assay: Antagonist activity at human recombinant 5HT7 receptor expressed in CHO cells assessed as inhibition of serotonin-induced intracellular cAMP release at 1 uM by HTRF assay; assay type: functional, cell-based; procedure, shortened: as §2
[6] = target: T3, D(4) dopamine receptor (Homo sapiens); assay: Agonist activity at human recombinant D4 receptor expressed in CHO cells assessed as intracellular cAMP release at 1 uM by HTRF method; assay type: functional, cell-based; procedure, shortened: as §2
[7] = target: Adrenergic receptor alpha-1 (Homo sapiens) (UniProt P35348+P25100+P35368); assay: Agonist activity at human recombinant alpha1 adrenoceptor expressed in CHO cells at 1 uM; assay type: cell-based; procedure, shortened: as §2
[8] = target: D(3) dopamine receptor (Homo sapiens) (UniProt P35462); assay: Agonist activity at human recombinant D3 receptor expressed in CHO cells assessed as intracellular cAMP release at 1 uM by HTRF method; assay type: functional, cell-based; procedure, shortened: as §2
[9] = target: Histamine H1 receptor (Homo sapiens) (UniProt P35367); assay: Antagonist activity at human recombinant H1 receptor expressed in HEK-293 cells assessed as inhibition of histamine-induced intracellular Ca2+ release at 1 uM by fluorimetry; assay type: functional, cell-based; settings: HEK293; procedure, shortened: as §2
[10] = target: Histamine H1 receptor (Homo sapiens) (UniProt P35367); assay: Agonist activity at human recombinant H1 receptor expressed in HEK-293 cells assessed as intracellular Ca2+ release at 1 uM by fluorimetry; assay type: functional, cell-based; settings: HEK293; procedure, shortened: as §2
[11] = target: 5-hydroxytryptamine receptor 2A (Homo sapiens) (UniProt P28223); assay: Agonist activity at human recombinant 5HT2A receptor expressed in HEK293 cells assessed as intracellular IP1 release at 1 uM by HTRF assay; assay type: functional, cell-based; procedure, shortened: as §2
[12] = target: T1, Alpha-2C adrenergic receptor (Homo sapiens); assay: Antagonist activity at human recombinant alpha2C adrenoceptor expressed in CHO cells assessed as inhibition of epinephrine-induced intracellular cAMP release at 1 uM by HTRF assay; assay type: functional, cell-based; procedure, shortened: as §2
[13] = target: D(2) dopamine receptor (Homo sapiens) (UniProt P14416); assay: Antagonist activity at human recombinant D2 receptor expressed in HEK293 cells assessed as inhibition of dopamine-induced response at 1 uM; assay type: cell-based; procedure, shortened: as §2
Sequence of D(2) dopamine receptor (Homo sapiens) (P14416 whole entry): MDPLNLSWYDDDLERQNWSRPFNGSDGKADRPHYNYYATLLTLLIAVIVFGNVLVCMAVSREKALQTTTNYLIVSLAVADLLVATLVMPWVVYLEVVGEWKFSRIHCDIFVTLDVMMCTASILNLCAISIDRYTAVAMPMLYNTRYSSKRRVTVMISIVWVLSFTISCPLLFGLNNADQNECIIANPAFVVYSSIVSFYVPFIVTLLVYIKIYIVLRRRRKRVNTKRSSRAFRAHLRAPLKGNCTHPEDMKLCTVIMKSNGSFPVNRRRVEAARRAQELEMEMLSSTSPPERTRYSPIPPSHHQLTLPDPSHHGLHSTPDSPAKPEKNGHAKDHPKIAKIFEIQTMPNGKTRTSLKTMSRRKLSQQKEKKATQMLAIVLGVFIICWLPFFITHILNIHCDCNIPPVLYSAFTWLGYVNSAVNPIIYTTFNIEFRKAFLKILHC

Sequence of D(2) dopamine receptor (P61169 whole entry): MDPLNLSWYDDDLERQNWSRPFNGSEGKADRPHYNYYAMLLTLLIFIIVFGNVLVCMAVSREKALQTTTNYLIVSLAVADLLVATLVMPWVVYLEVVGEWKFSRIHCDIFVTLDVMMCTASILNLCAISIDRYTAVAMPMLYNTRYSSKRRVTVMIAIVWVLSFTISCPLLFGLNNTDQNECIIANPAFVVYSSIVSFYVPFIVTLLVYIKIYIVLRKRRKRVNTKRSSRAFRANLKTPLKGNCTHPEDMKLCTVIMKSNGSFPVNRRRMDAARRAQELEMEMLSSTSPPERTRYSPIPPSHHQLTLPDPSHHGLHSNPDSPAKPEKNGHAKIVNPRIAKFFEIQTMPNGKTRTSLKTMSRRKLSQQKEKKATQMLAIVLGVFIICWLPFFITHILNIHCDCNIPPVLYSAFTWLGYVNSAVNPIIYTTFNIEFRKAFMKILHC
Sequence of Histamine H1 receptor (Homo sapiens) (P35367 whole entry): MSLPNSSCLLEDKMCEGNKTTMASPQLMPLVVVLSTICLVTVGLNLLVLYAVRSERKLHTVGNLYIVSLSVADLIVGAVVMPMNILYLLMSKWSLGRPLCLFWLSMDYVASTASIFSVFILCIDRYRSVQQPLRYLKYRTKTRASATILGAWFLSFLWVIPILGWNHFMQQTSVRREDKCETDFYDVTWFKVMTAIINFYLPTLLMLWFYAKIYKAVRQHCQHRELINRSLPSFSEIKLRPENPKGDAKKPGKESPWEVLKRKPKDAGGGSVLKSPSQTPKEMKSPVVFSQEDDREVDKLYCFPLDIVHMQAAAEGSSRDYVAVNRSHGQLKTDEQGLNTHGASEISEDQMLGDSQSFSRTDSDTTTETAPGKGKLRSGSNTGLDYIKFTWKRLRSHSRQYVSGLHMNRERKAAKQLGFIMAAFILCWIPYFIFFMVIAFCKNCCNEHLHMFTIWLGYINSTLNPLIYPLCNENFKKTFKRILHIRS
Sequence of 5-hydroxytryptamine receptor 7 (Homo sapiens) (P34969 whole entry): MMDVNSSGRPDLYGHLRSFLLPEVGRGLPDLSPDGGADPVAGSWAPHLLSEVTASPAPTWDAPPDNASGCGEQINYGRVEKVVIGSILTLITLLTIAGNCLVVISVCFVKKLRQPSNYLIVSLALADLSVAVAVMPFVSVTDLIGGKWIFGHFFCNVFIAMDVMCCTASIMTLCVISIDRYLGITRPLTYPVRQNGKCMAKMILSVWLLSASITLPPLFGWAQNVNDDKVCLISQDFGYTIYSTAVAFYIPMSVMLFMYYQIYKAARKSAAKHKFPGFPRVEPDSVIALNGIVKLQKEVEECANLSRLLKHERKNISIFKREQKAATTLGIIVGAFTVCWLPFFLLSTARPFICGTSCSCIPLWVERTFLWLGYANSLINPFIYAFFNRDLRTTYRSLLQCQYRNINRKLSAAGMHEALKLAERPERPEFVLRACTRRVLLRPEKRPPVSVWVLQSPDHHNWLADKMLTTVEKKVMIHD
Sequence of 5-hydroxytryptamine receptor 2A (Homo sapiens) (P28223 whole entry): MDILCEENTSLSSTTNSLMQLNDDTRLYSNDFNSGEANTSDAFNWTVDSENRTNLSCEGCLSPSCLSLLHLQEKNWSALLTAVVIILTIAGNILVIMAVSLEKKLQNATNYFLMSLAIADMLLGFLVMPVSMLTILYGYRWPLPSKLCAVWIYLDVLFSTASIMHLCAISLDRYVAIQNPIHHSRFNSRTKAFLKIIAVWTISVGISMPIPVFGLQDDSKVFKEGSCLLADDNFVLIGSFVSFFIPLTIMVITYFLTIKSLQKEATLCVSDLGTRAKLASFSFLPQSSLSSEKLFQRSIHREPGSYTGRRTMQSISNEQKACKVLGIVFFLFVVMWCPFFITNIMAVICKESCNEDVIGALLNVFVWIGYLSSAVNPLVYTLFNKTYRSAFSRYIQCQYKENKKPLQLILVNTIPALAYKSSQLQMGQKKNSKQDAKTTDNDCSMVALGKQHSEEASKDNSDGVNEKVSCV
Sequence of D(3) dopamine receptor (Homo sapiens) (P35462 whole entry): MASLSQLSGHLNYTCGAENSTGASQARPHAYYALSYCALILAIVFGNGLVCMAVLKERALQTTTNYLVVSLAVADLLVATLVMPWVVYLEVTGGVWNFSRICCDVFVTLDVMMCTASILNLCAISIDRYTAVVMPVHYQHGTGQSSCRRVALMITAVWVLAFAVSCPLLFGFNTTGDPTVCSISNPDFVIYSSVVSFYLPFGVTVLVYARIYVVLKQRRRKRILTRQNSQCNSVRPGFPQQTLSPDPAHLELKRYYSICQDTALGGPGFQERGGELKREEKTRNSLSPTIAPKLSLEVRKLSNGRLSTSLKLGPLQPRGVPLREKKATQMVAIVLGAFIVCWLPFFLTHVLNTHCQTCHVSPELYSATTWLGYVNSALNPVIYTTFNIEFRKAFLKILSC

Row | Ki [1] [nM] | inhibition [2] [%] | inhibition [3] [%] | inhibition [4] [%] | inhibition [5] [%] | Activity [6] [%] | Activity [7] [%] | Activity [8] [%] | inhibition [9] [%] | Activity [10] [%] | Activity [11] [%] | inhibition [12] [%] | inhibition [13] [%] | SMILES
1 | 539 | 97 | 61 | – | – | – | – | – | – | – | – | – | – | O=C1NC2(CCc3ccccc32)C(=O)N1CCCCN1CCN(c2cccc(Cl)c2)CC1 (configuration not stated)
2 | 1100 | 99 | 61 | – | – | – | – | – | – | – | – | – | – | O=C1NC2(CCCc3ccccc32)C(=O)N1CCCCN1CCN(c2cccc(Cl)c2)CC1 (configuration not stated)
3 | 104 | 101 | 21 | 75 | 28 | 27 | 2 | 20 | 58 | -2 | 1 | 69 | 85 | COc1ccccc1N1CCN(CCCCN2C(=O)NC3(CCc4ccccc43)C2=O)CC1 (configuration not stated)
4 | 59 | 101 | 24 | 84 | 43 | 15 | 1 | 18 | 63 | -2 | 0 | 79 | 91 | COc1ccccc1N1CCN(CCCCN2C(=O)NC3(CCCc4ccccc43)C2=O)CC1 (configuration not stated)
